Sampled rows, rich in hits. Any-hit rate of the full collection: about 2.7%.
L929 necroptosis: L929 zVAD cell death inhibition; L929 zVAD necroptosis rescue, ATP luminescence, 24 h; with zVAD 60 µM; viability rescue, % at 10 µM; hit rate 0.38% among 220,000; AID 1377;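 active = activation, scaled between plate controls, above about 75%, limit read from the data; inactive = activation under that limit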;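 also: 0% = zVAD with DMSO and 100% = DMSO alone without zVAD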
p97 ATPase inh: human p97 ATPase inhibition | AID 1481 | inhibition, % at 8 µM | P55072 | hit rate 0.42% among 220,000 | recombinant p97 ATPase, Kinase-Glo ATP luminescence, 3 h; in the data active = inhibition above about 15%;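 also: 0% = DMSO vehicle and 100% = wells lacking enzyme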
Target sequence (P55072 whole entry, looked up): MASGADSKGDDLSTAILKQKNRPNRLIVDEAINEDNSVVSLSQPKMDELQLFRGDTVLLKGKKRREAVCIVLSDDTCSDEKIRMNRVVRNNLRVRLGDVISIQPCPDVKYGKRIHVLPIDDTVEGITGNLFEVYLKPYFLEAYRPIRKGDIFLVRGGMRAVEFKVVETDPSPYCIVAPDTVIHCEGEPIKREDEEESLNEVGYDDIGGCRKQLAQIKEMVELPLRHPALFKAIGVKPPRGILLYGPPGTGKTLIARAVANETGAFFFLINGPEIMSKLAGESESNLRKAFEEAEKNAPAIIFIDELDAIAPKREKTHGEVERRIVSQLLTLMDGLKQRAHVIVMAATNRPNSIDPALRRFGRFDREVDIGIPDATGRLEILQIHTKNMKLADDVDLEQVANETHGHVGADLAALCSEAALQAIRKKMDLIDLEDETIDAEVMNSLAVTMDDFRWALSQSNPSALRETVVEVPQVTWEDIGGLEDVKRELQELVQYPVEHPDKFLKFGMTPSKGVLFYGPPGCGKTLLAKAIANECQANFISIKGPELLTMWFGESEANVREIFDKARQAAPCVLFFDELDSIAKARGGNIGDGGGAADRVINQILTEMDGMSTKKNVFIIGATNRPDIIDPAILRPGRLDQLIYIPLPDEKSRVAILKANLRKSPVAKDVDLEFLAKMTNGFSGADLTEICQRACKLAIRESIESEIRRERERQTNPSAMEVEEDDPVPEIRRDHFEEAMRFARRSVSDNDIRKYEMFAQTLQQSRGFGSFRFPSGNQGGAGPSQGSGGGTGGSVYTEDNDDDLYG
RBBP9 inhibitor: human RBBP9 hydrolase inhibition | hit rate 0.2% among 220,000 | O75884 | inhibition, % at 7.94 µM | recombinant RBBP9, FP-Rh probe fluorescence polarization;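 active = inhibition above the campaign mean of all tested compounds plus 3 SD, cut at about 14% in these data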;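 also: plate controls were DMSO wells with RBBP9 for no effect and wells lacking RBBP9 protein for full effect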
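System: RBBP9 protein | Quantity: 2.5 µM RBBP9 dispensing solution, before mixing | Reagent: FP-Rh probe, 375 nM dispensing solution | Timing: Enzyme-compound preincubation 30 min, then probe labeling 45 min, 25 °C | Measured by: Fluorescence polarization | Read-out: % inhibition | Replication: One well per compound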
Wee1 stabilizer: human Wee1 degradation inhibition, primary screen. reporter increase, % at 5 µM. P30291. HeLa Luc-Wee1K328M stability, luciferase luminescence; 100% = proteasome inhibitor MG132 effect. hit rate 1.2% among 220,000;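 active = activation above the mean of all tested compounds plus 3 SD, set per screening run, cut at about 8.8% in these data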;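 also: cells exposed to compound for 20 h before luminescence read; 0% = DMSO alone and 100% = MG132 at 30 µM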
PfM18AAP inh-1: blocks P. falciparum M18 aspartyl aminopeptidase. inhibition, % at 7.35 µM. hit rate 1.2% among 290,000. recombinant PfM18AAP, H-Glu-NHMec fluorogenic cleavage;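 active = inhibition above the campaign mean inhibition over all tested compounds plus 3 SD, cut at about 28% in these data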;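 also: 0% = plate median of test compound wells and 100% = 2 mM ZnCl2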
TNF necrop inh: inhibitors of TNF-alpha induced necroptosis in Jurkat FADD-/- cells; Jurkat FADD-/- TNF necroptosis rescue, ATP luminescence, 24 h; 0 = TNF only, 100 = no-TNF cells; activation (protection from cell death), % at 10 µM; hit rate 0.068% among 220,000;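 active = activation, meaning protection from cell death, of at least 50% relative to plate controls; inactive = activation below 50%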;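 also: necroptosis triggered by 40 ng/mL TNF-alpha added together with compound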
Wee1 degr conf: confirmation of human Wee1 degradation inhibitors. shares compounds with Wee1 stabilizer. HeLa Luc-Wee1K328M degradation, luminescence; vehicle 0%, proteasome-blocked wells 100%. activation, % at 5 µM. hit rate 4% among 1,100; in the data active = activation above about 8.9%
zVAD death conf: confirmed blocker of zVAD induced death in L929 cells | activation (protection from necroptosis), % at 10 µM | hit rate 16% among 760 | shares compounds with L929 necroptosis | L929 zVAD-induced necroptosis rescue, ATP luminescence, 24 h;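 active = mean protection from necroptosis of at least 50% over duplicate tests; inactive = mean protection below 50%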;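 also: 0% = cells with zVAD alone and 100% = vehicle cells without zVAD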
PfM18AAP inh-2: confirmation of Plasmodium falciparum M18 aspartyl aminopeptidase inhibitors; shares compounds with PfM18AAP inh-1; recombinant PfM18AAP, H-Glu-NHMec fluorogenic cleavage; inhibition, % at 7.35 µM; hit rate 28% among 2,400;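 active = mean inhibition over replicate wells above the hit cutoff set for the earlier primary screen, cut at about 29% in these data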;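 also: 0% = median of test compound wells and 100% = 2 mM ZnCl2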
CTSL1 counter: counter-screen for PFM18AAP inhibitors: confirmation of human cathepsin L inhibitors; shares compounds with PfM18AAP inh-1; purified cathepsin L1, Z-Leu-Arg-MCA fluorescence; inhibition, % at 5.96 µM; 2,400 tested, under 10 active; AID 2178;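 active = average inhibition across replicates above the hit cutoff set in the earlier primary screen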;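 also: 0% = median of test compound wells and 100% = Z-Phe-Ala-diazomethylketone 1 µM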
* hit, by the source's call; x = no result shown.

SMILES	L929 necroptosis	p97 ATPase inh	RBBP9 inhibitor	Wee1 stabilizer	PfM18AAP inh-1	TNF necrop inh	zVAD death conf	others
COc1ccc(/C=N/NC(=O)c2cccc(NC(C)=O)c2)c(C(=O)O)c1OC	0.7	2.4	-9.6	4.3	-1.5	0.0	x
CC1(C)C(Cl)C(=O)C(C(=O)c2ccccc2)C(=O)C1Cl (centres undefined)	x	x	x	x	0.9	x	x
c1ccc(-n2cnc3cc(NCc4cccs4)ccc32)cc1	84.8*	4.2	1.0	-1.9	-2.3	-6.5	45.2
O=C(Nc1nccs1)c1cccc(N2C(=O)C3C4C=CC(C4)C3C2=O)c1 (centres undefined)	78.2*	3.5	-6.2	-2.7	-9.8	11.0	17.3
O=C(CCl)N1c2ccccc2OCC1c1ccccc1 (centres undefined)	90.1*	3.9	-7.3	-0.9	-3.6	-15.1	2.8
CCc1ccc(NC(=O)Nc2ccc3c(c2)N(C)C(=O)CS3)cc1	99.1*	2.0	-7.0	3.8	-9.9	-2.1	47.1
O=C(/C=C/c1cccc(F)c1)Nc1nccs1	87.8*	4.2	-3.1	4.9	-3.0	30.8	76.4*
O=C(O)CCC(=O)Nc1cc(C(F)(F)F)cc(C(F)(F)F)c1	0.9	10.7	6.0	1.9	-2.9	1.2	x
O=C(NC12CC3CC(CC(C3)C1)C2)c1ccc(N2CCNCC2)c([N+](=O)[O-])c1	18.3	-3.3	-12.5	1.4	-3.7	-11.7	x
C=CCn1c(SCC(N)=O)nnc1-c1cccc(Br)c1	0.4	6.8	-6.3	-3.6	-0.2	-2.6	x
COc1ccccc1OCC(=O)NNC(=O)CCCC(=O)NNC(=O)COc1ccccc1OC	x	x	x	x	24.5	x	x
CCOC(=O)CC1COCCN1C(=O)CCc1nnc(-c2ccsc2)o1 (centres undefined)	-0.5	4.8	-4.6	-5.2	-5.9	0.7	x
COCC(=O)n1nc(-c2ccccc2)nc1NCc1ccc(F)cc1	9.6	2.8	3.4	-0.8	2.5	3.5	x
Cc1ccc(/C=C/C(=O)Nc2nccs2)o1	78.9*	4.3	1.2	6.0	8.2	16.3	5.6
O=C(C1CCCN(Cc2ccccc2F)C1)N1CCCCC1 (centres undefined)	x	x	x	x	2.1	x	x
COc1ccc2sc(NC(=O)CC(C)C)nc2c1	77.0*	-2.9	-8.6	8.3	0.5	4.3	7.2
CN(C)C(=O)C12CCC(C)(C(=O)C1Br)C2(C)C (centres undefined)	0.3	0.4	-5.0	-1.8	3.4	0.3	x
O=[N+]([O-])c1ncn(Cc2ccccc2Cl)n1	87.9*	0.7	-3.3	-1.2	1.5	83.2*	19.6
CC/C(=N\NC(=O)CNC(=O)/C=C/c1ccc(OC)cc1)c1ccccc1	x	x	x	x	8.4	x	x
O=C(COc1ccc(F)cc1)Nc1nnc(S(=O)(=O)N2CCCC2)s1	x	x	x	x	3.0	x	x
COc1cc(/C=N/Nc2ccc(S(N)(=O)=O)cc2[N+](=O)[O-])cc(OC)c1O	1.4	7.0	8.7	10.9*	45.4*	-5.5	x	Wee1 degr conf=-1.2;PfM18AAP inh-2=13.5;CTSL1 counter=3.4
CNc1ncc(C(=O)c2ccc(F)cc2)s1	84.7*	3.3	-4.4	0.6	6.3	6.9	3.9
CCOC(CNC(=O)c1ccc2c(c1)ncn2-c1ccc(F)c(F)c1)OCC	77.9*	0.8	-1.1	-1.6	-3.6	1.2	3.2
COc1ccc(-n2cnc3cc(NCc4ccccn4)ccc32)cc1	77.6*	2.2	-5.3	0.8	10.1	0.3	66.0*
CCOC(=O)CNC(=O)C1CCN(S(=O)(=O)c2ccc(-c3nn[nH]n3)cc2)CC1	x	x	x	x	5.7	x	x
SMILES	L929 necroptosis	p97 ATPase inh	RBBP9 inhibitor	Wee1 stabilizer	PfM18AAP inh-1	TNF necrop inh	zVAD death conf	others
COC(=O)/C=C/c1ccc(OC(=O)OC)c(OC(=O)OC)c1	13.2	7.1	6.9	12.2*	74.5*	0.9	x	Wee1 degr conf=0.8;PfM18AAP inh-2=34.2*;CTSL1 counter=-1.1
COC(=O)c1ccc(/C=N/Nc2nc3ccccc3[nH]2)cc1	81.9*	4.7	1.1	6.5	7.8	15.7	8.0
COc1ccc(N(CC(=O)Nc2cccc(C(F)(F)F)c2)S(C)(=O)=O)cc1	-0.3	-0.5	1.2	0.6	0.1	0.9	x
c1ccc(CNc2ccc(CNc3ncn[nH]3)cc2)cc1	0.4	2.5	-2.0	0.2	24.4	13.1	x
COC(=O)N1c2ccccc2C=Cc2ccccc21	x	x	x	x	5.6	x	x
COC(CNC(=O)c1ccc2c(c1)ncn2-c1ccc(F)c(F)c1)OC	77.0*	3.3	-1.1	-4.7	1.3	1.0	34.7
CN1C(=O)CSC1=S	x	x	x	x	3.4	x	x
Cc1ccc(NC(=O)Nc2ccc3c(c2)OCO3)nc1	76.6*	-6.0	-4.8	8.8	-1.2	7.5	1.2
CCC(=O)Nc1ccc2c(c1)ncn2-c1ccc(OC)cc1	80.5*	0.9	5.1	-0.9	-10.5	2.9	46.8
